Values after ≈ are worked out from the molar mass of the structure shown.
Legend:
MDA-MB-468 = assay: Antiproliferative activity, SRB assay; format: cell-based, human; conditions: for IC50: MDA-MB-468, 72 h; for calculated selectivity index SI: IC50 MCF-10A / IC50 MDA-MB-468
MV4-11 = assay: Antiproliferative activity, MTT assay; format: cell-based, human; conditions: for IC50: MV4-11, 72 h; for calculated selectivity index SI: IC50 MCF-10A / IC50 MV4-11
PC-3 = assay: Antiproliferative activity, SRB assay; format: cell-based, human; conditions: for calculated selectivity index SI: IC50 MCF-10A / IC50 PC3
MCF-7 = assay: Antiproliferative activity, SRB assay; format: cell-based, human; conditions: for calculated selectivity index SI: IC50 MCF-10A / IC50 MCF-7
[1] = background statement, no reference given, cited from earlier work
A-549 = assay: Antiproliferative activity, SRB assay; format: cell-based, human; conditions: for calculated selectivity index SI: IC50 MCF-10A / IC50 A-549
MCF-10A = assay: cells; format: cell-based, human
MDA-MB-468 cells = assay: Cell cycle analysis; format: cell-based, human; conditions: MDA-MB-468, 72 h, 1.5 × IC50
MV4-11 cells [2] = assay: Apoptosis determination by Annexin V staining; format: cell-based, human; conditions: MV4-11, 1.5 × IC50
[3] = test system: caspase-3/7 in MV4-11 cells; assay: Caspase-3/7 activity determination; format: cell-based, human; conditions: MV4-11, 24 h or 72 h, 1.5 × IC50
MV4-11 cells [4] = assay: Cell cycle analysis; format: cell-based, human; conditions: MV4-11, 72 h, 1.5 × IC50
[5] = test system: selected cancer cell lines (MV4-11, A549, PC-3, MDA-MB-468, MCF-7); assay: Antiproliferative activity, all studied cancer cell lines together; format: cell-based, human; conditions: read-out: IC50 values, range over all studied cancer cell lines; 72 h
Outline: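 Cells were seeded 24 h before treatment at 0.5×10^4 (A549), 0.75×10^4 (MDA-MB-468, MCF-7) or 1×10^4 (PC-3, MV4-11) cells/well. They were exposed 72 h to test compound at 1–625 μM in medium; loaded nanocarrier was dosed by encapsulated conjugate. Read-out was MTT (MV4-11) or SRB (others). Triplicates, 3–5 independent runs; IC50 per run, mean ± SD.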

[6] = test system: caspase-3/7 in MDA-MB-468 cells; assay: Caspase-3/7 activity determination; format: cell-based, human; conditions: MDA-MB-468, 24 h or 72 h, 1.5 × IC50
[7] = SRB, n.a. = not active in the range concentration (5–625 μM)

Structure (SMILES) | IC50 (MDA-MB-468; [7]) | IC50 (MV4-11; MTT) | IC50 (PC-3; PC3, 72 h, SRB) | IC50 (MCF-7; MCF-7, 72 h, SRB) | IC50 (A-549; A-549, 72 h, SRB) | calculated selectivity index SI (MDA-MB-468) | calculated selectivity index SI (MV4-11) | calculated selectivity index SI (PC-3) | calculated selectivity index SI (MCF-7) | calculated selectivity index SI (A-549) | also measured
COc1ccc2c(c1)c(CC(=O)O)c(C)n2C(=O)c1ccc(Cl)cc1 [IND, indomethacin, reference compound] | – | – | – | – | – | – | – | – | – | – | IC50 (MDA-MB-468; Homo sapiens): 270 ± 56.3 µM; IC50 (MV4-11; Homo sapiens): 204 ± 41.5 µM; IC50 (PC-3; Homo sapiens, PC-3, 72 h): 160 ± 61.5 µM; IC50 (MCF-7; Homo sapiens, MCF7, 72 h): 187 ± 19.4 µM; Biopharmaceutical Classification System (BCS) class [1]: Class II; water solubility ([1]; pH7): 105.2 µg/mL (≈ 294 µM); IC50 (A-549; Homo sapiens, A549, 72 h): 121 ± 31.6 µM; IC50 (MCF-10A; Homo sapiens, MCF-10A, 72 h): 191 ± 11.4 µM
CCCCCCCCCCCCCCCC(=O)O[C@H](COC(=O)Cc1c(C)n(C(=O)c2ccc(Cl)cc2)c2ccc(OC)cc12)COP(=O)([O-])OCC[N+](C)(C)C [IND-PA-PC, 1-indomethacinoyl-2-palmitoyl-sn-glycero-3-phosphocholine] | – | 430 ± 104 µM | 563 ± 75.1 µM | 424 ± 14.4 µM | 423 ± 84.1 µM | – | – | – | – | – | –
CCCCCCCC/C=C\CCCCCCCC(=O)OC[C@H](COP(=O)([O-])OCC[N+](C)(C)C)OC(=O)Cc1c(C)n(C(=O)c2ccc(Cl)cc2)c2ccc(OC)cc12 [OA-IND-PC, 1-oleoyl-2-indomethacinoyl-sn-glycero-3-phosphocholine] | 56.4 ± 0.6 µM | 56.3 ± 0.8 µM | 58 ± 11.9 µM | 59.8 ± 2.1 µM | 53.8 ± 1.2 µM | 1.80 | 1.80 | 1.75 | 1.70 | 1.89 | effect on cell cycle / cell death (MDA-MB-468 cells): stopped the cell cycle in the G0/G1 phase, but did not induce cell death; effect on number of apoptotic (AnV+/PI+) cells (MV4-11 cells [2]): slightly increased; caspase-3/7 activation [3]: strongly increased caspase activity in MV4-11 cells after 72 h; effect on cell cycle / cell death (MV4-11 cells [4]): strongly induced cell death; IC50 [5]: 33.5 to 67.5 µM
COc1ccc2c(c1)c(CC(=O)OC[C@@H](O)COP(=O)([O-])OCC[N+](C)(C)C)c(C)n2C(=O)c1ccc(Cl)cc1 [IND-LPC, 1-indomethacinoyl-2-hydroxy-sn-glycero-3-phosphocholine] | 2.7 ± 0.5 µM | 3.1 ± 0.5 µM | 14.4 ± 2.9 µM | 7.9 ± 0.7 µM | 27.2 ± 4.9 µM | 2.56 | 2.23 | 0.48 | 0.87 | 0.25 | fold lower IC50 than free IND (MDA-MB-468; MDA-MB-468): 100 fold; times more active against MDA-MB-468 than MCF-7 (MDA-MB-468; MDA-MB-468 vs MCF-7): 3 times; effect on cell cycle / cell death (MDA-MB-468 cells): strongly induces breast cancer cell death; fold lower IC50 than free IND (MV4-11; MV4-11): 66 fold; effect on number of apoptotic (AnV+/PI+) cells (MV4-11 cells [2]): slightly increased; caspase-3/7 activation [3]: higher level after 24 h than 72 h; effect on cell cycle / cell death (MV4-11 cells [4]): strongly induced cell death; caspase-3/7 activation [6]: higher level after 24 h than 72 h; toxicity towards MCF-10A at the active doses (MCF-10A; at 3.1 μM and 2.7 μM): not toxic

Now from value to molecule, other results behind:

IC50 (MDA-MB-468; [7]) | IC50 (MV4-11; MTT) | IC50 (PC-3; PC3, 72 h, SRB) | IC50 (MCF-7; MCF-7, 72 h, SRB) | IC50 (A-549; A-549, 72 h, SRB) | Structure (SMILES) | calculated selectivity index SI (MDA-MB-468) | calculated selectivity index SI (MV4-11) | calculated selectivity index SI (PC-3) | calculated selectivity index SI (MCF-7) | calculated selectivity index SI (A-549) | also measured
289 ± 12.2 µM | 329 ± 34.6 µM | 230 ± 15.8 µM | 288 ± 22.2 µM | 243 ± 15.7 µM | CCCCCCCCCCCCCCCCCC(=O)OC[C@H](COP(=O)([O-])OCC[N+](C)(C)C)OC(=O)Cc1c(C)n(C(=O)c2ccc(Cl)cc2)c2ccc(OC)cc12 [SA-IND-PC, 1-stearoyl-2-indomethacinoyl-sn-glycero-3-phosphocholine] | 1.87 | 1.64 | 2.34 | 1.87 | 2.22 | –
281 ± 35.9 µM | 268 ± 34.3 µM | 233 ± 0.6 µM | 276 ± 134 µM | 233 ± 108 µM | CCCCCCCCCCCCCCCC(=O)OC[C@H](COP(=O)([O-])OCC[N+](C)(C)C)OC(=O)Cc1c(C)n(C(=O)c2ccc(Cl)cc2)c2ccc(OC)cc12 [PA-IND-PC, 1-palmitoyl-2-indomethacinoyl-sn-glycero-3-phosphocholine] | 1.10 | 1.16 | 1.33 | 1.12 | 1.33 | –
214 ± 46.1 µM | 160 ± 59.7 µM | 209 ± 18.3 µM | 230 ± 10.3 µM | 201 ± 23.5 µM | CCCCCCCCCCCCCCCCCC(=O)O[C@H](COC(=O)Cc1c(C)n(C(=O)c2ccc(Cl)cc2)c2ccc(OC)cc12)COP(=O)([O-])OCC[N+](C)(C)C [IND-SA-PC, 1-indomethacinoyl-2-stearoyl-sn-glycero-3-phosphocholine] | 1.42 | 1.90 | 1.46 | 1.33 | 1.51 | –

Reference: PMC11608545 (International Journal of Nanomedicine, 2024)
